Measurements from ChEMBL document CHEMBL1143122, “Novel analogs of D-e-MAPP and B13. Part 1: synthesis and evaluation as potential anticancer agents” (Bioorg Med Chem, 2008).

Key:
NCI-H322M = assay: Antiproliferative activity against human NCI-H322M cells after 48 hrs; assay type: functional
Outline: (§1)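 NCI 60-cell screen. Cells were grown in RPMI 1640 with 5% FBS and 2 mM L-glutamine, then plated at 5,000–40,000 cells/well according to doubling time and preincubated for 24 h at 37 °C in 5% CO2. Compounds were dissolved in DMSO at 400× the top final concentration and tested at five 10-fold dilutions from 10−4 to 10−8 M for 48 h. Growth was read spectrophotometrically; GI50 is 50% net protein reduction.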

K562 = assay: Antiproliferative activity against human K562 cells after 48 hrs; assay type: functional; conditions: K562, 48 h; outline: as §1
BT-549 = assay: Antiproliferative activity against human BT549 cells after 48 hrs; assay type: functional; conditions: BT-549, 48 h; outline: as §1
RPMI-8226 = assay: Antiproliferative activity against human RPMI8226 cells after 48 hrs; assay type: functional; conditions: RPMI-8226, 48 h; outline: as §1
MDA-MB-435 = assay: Antiproliferative activity against human MDA-MB-435 cells after 48 hrs; assay type: functional; conditions: Homo sapiens, MDA-MB-435, 48 h; outline: as §1
HCT-15 = assay: Antiproliferative activity against human HCT15 cells after 48 hrs; assay type: functional; conditions: Homo sapiens, HCT-15, 48 h; outline: as §1
HOP-62 = assay: Antiproliferative activity against human HOP62 cells after 48 hrs; assay type: functional; conditions: HOP-62, 48 h; outline: as §1
UACC-257 = assay: Antiproliferative activity against human UACC257 cells after 48 hrs; assay type: functional; conditions: UACC-257, 48 h
Outline: (§2)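 NCI 60-cell-line screen. Lines grown in RPMI 1640 with 5% fetal bovine serum and 2 mM L-glutamine, plated at 5,000–40,000 cells/well according to doubling time, left 24 h at 37 °C in 5% CO2. Drug stocks in DMSO at 400-fold the top final concentration. Five 10-fold dilutions, 10−4 to 10−8 M, incubated 48 h. Growth read spectrophotometrically as net protein; GI50 taken as 50% reduction.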

UO-31 = assay: Antiproliferative activity against human UO31 cells after 48 hrs; assay type: functional; conditions: UO-31, 48 h; outline: as §2
MOLT-4 = assay: Antiproliferative activity against human MOLT4 cells after 48 hrs; assay type: functional; conditions: MOLT-4, 48 h; outline: as §1
CAKI-1 = assay: Antiproliferative activity against human CAKI1 cells after 48 hrs; assay type: functional; conditions: CAKI-1, 48 h; outline: as §1
NCI-H460 = assay: Antiproliferative activity against human NCI-H460 cells after 48 hrs; assay type: functional; conditions: NCI-H460, 48 h; outline: as §1
UACC-62 = assay: Antiproliferative activity against human UACC62 cells after 48 hrs; assay type: functional; conditions: UACC-62, 48 h; outline: as §2
SK-MEL-28 = assay: Antiproliferative activity against human SKMEL28 cells after 48 hrs; assay type: functional; conditions: SK-MEL-28, 48 h; outline: as §1
[1] = Antiproliferative activity against human […] cells after 48 hrs; assay type: functional; outline: as §1
MDA-MB-231 = assay: Antiproliferative activity against human MDA-MB-231 cells after 48 hrs; assay type: functional; conditions: MDA-MB-231, 48 h; outline: as §1
T47D = assay: Antiproliferative activity against human T47D cells after 48 hrs; assay type: functional; outline: as §2
OVCAR-8 = assay: Antiproliferative activity against human OVCAR8 cells after 48 hrs; assay type: functional; conditions: OVCAR-8, 48 h; outline: as §1
SF-268 = assay: Antiproliferative activity against human SF268 cells after 48 hrs; assay type: functional; conditions: SF-268, 48 h; outline: as §1
LOX IMVI = assay: Antiproliferative activity against human LOXIMVI cells after 48 hrs; assay type: functional; outline: as §1
MCF7 = assay: Antiproliferative activity against human MCF7 cells after 48 hrs; assay type: functional, cell-based; conditions: MCF7, 48 h
HOP-92 = assay: Antiproliferative activity against human HOP92 cells after 48 hrs; assay type: functional; conditions: HOP-92, 48 h; outline: as §1
DU-145 = assay: Antiproliferative activity against human DU145 cells after 48 hrs; assay type: functional; conditions: DU-145, 48 h; outline: as §1
SK-OV-3 = assay: Antiproliferative activity against human SKOV3 cells after 48 hrs; assay type: functional; conditions: SK-OV-3, 48 h; outline: as §1
SK-MEL-2 = assay: Antiproliferative activity against human SKMEL2 cells after 48 hrs; assay type: functional; conditions: SK-MEL-2, 48 h; outline: as §1
U-251 = assay: Antiproliferative activity against human U251 cells after 48 hrs; assay type: functional; conditions: U-251, 48 h; outline: as §2
SNB-75 = assay: Antiproliferative activity against human SNB75 cells after 48 hrs; assay type: functional; conditions: SNB-75, 48 h; outline: as §1
OVCAR-5 = assay: Antiproliferative activity against human OVCAR5 cells after 48 hrs; assay type: functional; conditions: OVCAR-5, 48 h; outline: as §1
[2] = read-out: Log LC50 (the source's name) (converted)

SMILES: CCCCCCCCCCCCCCN[C@@H](CO)Cc1ccccc1
- GI50 (NCI-H322M): 2000 nM
- CC50 (NCI-H322M; [2]): 7.41 µM
- TGI (NCI-H322M; read-out: Log TGI (converted)): 3.89 µM
- GI50 (K562): 1820 nM
- LC50 (K562): 9.33 µM
- TGI (K562; read-out: Log TGI (converted)): 4.07 µM
- LC50 (BT-549): 4.57 µM
- TGI (BT-549; read-out: Log TGI (converted)): 1780 nM
- GI50 (RPMI-8226): 1550 nM
- CC50 (RPMI-8226; [2]): 7.41 µM
- TGI (RPMI-8226; read-out: Log TGI (converted)): 3.39 µM
- GI50 (MDA-MB-435): 1740 nM
- LC50 (MDA-MB-435): 5.62 µM
- TGI (MDA-MB-435; read-out: Log TGI (converted)): 3.16 µM
- GI50 (HCT-15): 1700 nM
- LC50 (HCT-15): 5.89 µM
- TGI (HCT-15; read-out: Log TGI (converted)): 3.16 µM
- GI50 (HOP-62): 1230 nM
- CC50 (HOP-62; [2]): 5.37 µM
- TGI (HOP-62; read-out: Log TGI (converted)): 2570 nM
- GI50 (UACC-257): 2090 nM
- CC50 (UACC-257; [2]): 17.8 µM
- TGI (UACC-257; read-out: Log TGI (converted)): 4.79 µM
- GI50 (UO-31): 4.37 µM
- LC50 (UO-31): > 100 µM
- TGI (UO-31; read-out: Log TGI (converted)): 21.4 µM
- GI50 (MOLT-4): 2040 nM
- LC50 (MOLT-4): 9.33 µM
- TGI (MOLT-4; read-out: Log TGI (converted)): 4.37 µM
- GI50 (CAKI-1): 1660 nM
- CC50 (CAKI-1; [2]): 5.62 µM
- TGI (CAKI-1; read-out: Log TGI (converted)): 3.09 µM
- GI50 (NCI-H460): 1820 nM
- CC50 (NCI-H460; [2]): 6.17 µM
- TGI (NCI-H460; read-out: Log TGI (converted)): 3.39 µM
- GI50 (UACC-62): 2000 nM
- LC50 (UACC-62): 7.94 µM
- TGI (UACC-62; read-out: Log TGI (converted)): 3.98 µM
- GI50 (SK-MEL-28): 1910 nM
- LC50 (SK-MEL-28): 6.31 µM
- TGI (SK-MEL-28; read-out: Log TGI (converted)): 3.47 µM
- GI50 [1]: 4.68 µM
- LC50 [1]: 45.7 µM
- TGI ([1]; read-out: Log TGI (converted)): 17 µM
- GI50 (MDA-MB-231): 2000 nM
- LC50 (50% lethal concentration) (MDA-MB-231): 6.61 µM
- TGI (MDA-MB-231; read-out: Log TGI (converted)): 3.63 µM
- GI50 (T47D): 1660 nM
- CC50 (T47D; [2]): 6.92 µM
- TGI (T47D; read-out: Log TGI (converted)): 3.31 µM
- GI50 (OVCAR-8): 1910 nM
- TGI (OVCAR-8; read-out: Log TGI (converted)): 3.8 µM
- GI50 (SF-268): 1780 nM
- LC50 (SF-268): 7.08 µM
- TGI (SF-268; read-out: Log TGI (converted)): 3.55 µM
- GI50 (LOX IMVI): 1580 nM
- LC50 (LOX IMVI): 5.75 µM
- TGI (LOX IMVI; read-out: Log TGI (converted)): 3.02 µM
- GI50 (MCF7): 1740 nM
- LC50 (MCF7): 6.03 µM
- TGI (MCF7; read-out: Log TGI (converted)): 3.24 µM
- GI50 (HOP-92): 1230 nM
- LC50 (HOP-92): 6.46 µM
- TGI (HOP-92; read-out: Log TGI (converted)): 2820 nM
- GI50 (DU-145): 1450 nM
- CC50 (DU-145; [2]): 6.03 µM
- TGI (DU-145; read-out: Log TGI (converted)): 3.09 µM
- GI50 (SK-OV-3): 2190 nM
- CC50 (SK-OV-3; [2]): 9.33 µM
- TGI (SK-OV-3; read-out: Log TGI (converted)): 4.57 µM
- GI50 (SK-MEL-2): 2690 nM
- LC50 (SK-MEL-2): > 100 µM
- TGI (SK-MEL-2; read-out: Log TGI (converted)): 5.5 µM
- GI50 (U-251): 1740 nM
- TGI (U-251; read-out: Log TGI (converted)): 3.24 µM
- GI50 (SNB-75): 2190 nM
- CC50 (SNB-75; [2]): 14.1 µM
- TGI (SNB-75; read-out: Log TGI (converted)): 4.79 µM
- GI50 (OVCAR-5): 2400 nM
- CC50 (OVCAR-5; [2]): 15.8 µM
- TGI (OVCAR-5; read-out: Log TGI (converted)): 5.5 µM
